Assay results reported in ChEMBL document CHEMBL4765239, “Discovery of a Novel Highly Selective Histamine H4 Receptor Antagonist for the Treatment of Atopic Dermatitis” (J Med Chem, 2018).
Converted amounts (≈) assume the structure as drawn.

Columns and labels:
[1] = biological target: Histamine H4 receptor (Homo sapiens, UniProt Q9H3N8); experiment: Displacement of [3H]-histamine from recombinant human histamine H4 receptor expressed in CHO-K1 cell membranes measured after 30 mins by microbeta scintillation counting method; design: species or system Cell membrane
[2] = biological target: Histamine H3 receptor (Homo sapiens, UniProt Q9Y5N1); experiment: Displacement of [3H]-N-alpha-methylhistamine from recombinant human histamine H3 receptor expressed in CHO-K1 cell membranes measured after 30 mins by microbeta scintillation counting method; design: species or system Cell membrane
Sequence of Histamine H3 receptor (Q9Y5N1 whole entry): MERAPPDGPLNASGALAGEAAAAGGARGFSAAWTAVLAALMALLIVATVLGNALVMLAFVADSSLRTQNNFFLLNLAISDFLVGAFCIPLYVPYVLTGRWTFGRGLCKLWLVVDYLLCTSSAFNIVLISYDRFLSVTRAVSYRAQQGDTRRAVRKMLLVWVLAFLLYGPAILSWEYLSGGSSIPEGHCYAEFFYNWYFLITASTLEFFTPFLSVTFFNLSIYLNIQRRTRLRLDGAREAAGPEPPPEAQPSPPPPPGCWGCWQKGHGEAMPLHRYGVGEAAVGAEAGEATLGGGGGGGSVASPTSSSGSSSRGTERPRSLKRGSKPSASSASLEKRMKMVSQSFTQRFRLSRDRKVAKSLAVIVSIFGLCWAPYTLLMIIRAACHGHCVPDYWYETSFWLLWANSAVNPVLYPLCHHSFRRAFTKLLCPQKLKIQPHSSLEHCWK
Method in brief: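 Competitive binding on CHO-K1 membranes expressing human H3R ([3H]Nα-methylhistamine) or mouse H4R ([3H]histamine). Run in 50 mM Tris-HCl pH 7.4 for 30 min at 27 °C, then filtered onto 0.5% PEI-treated glass fiber and washed three times with ice-cold buffer. Bound radioactivity read by liquid scintillation counting.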

[3] = Intrinsic clearance in CD1 mouse liver microsomes at 5 uM incubated upto 30 mins in presence of NADPH by UPLC-UV analysis; format: ADME, Microsome; conditions: read-out: CLH
Method in brief: (§1)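 Test compound at 5 µM incubated with pooled CD-1 mouse or human liver microsomes plus 1 mM NADPH. Remaining compound measured by UPLC-UV at 0, 10, 20 and 30 min. CLint derived from the first-order elimination rate constant, normalized to microsomal protein.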

[4] = Intrinsic clearance in human liver microsomes at 5 uM incubated upto 30 mins in presence of NADPH by UPLC-UV analysis; format: ADME, Microsome; conditions: read-out: CLH; method in brief: as §1
[5] = Solubility of compound in SGF at pH 1.2 incubated for 2 hrs by UPLC-UV analysis; format: physicochemical
Method in brief: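 Compound incubated at 37 °C in FaSSIF (pH 6.5) for 0.5 h or in SGF (pH 1.2) for 2 h. Filtered through 0.45 µm, concentration measured by UPLC-UV.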

[6] = Solubility of compound in FaSSIF at pH 6.5 incubated for 0.5 hrs by UPLC-UV analysis
[7] = biological target: T1, 5-hydroxytryptamine receptor 3A (Homo sapiens) (UniProt P46098); experiment: Displacement of [3H]BRL 43694 from human recombinant 5-HT3 receptor at 10 uM after 120 mins by scintillation counting analysis relative to control
T1 sequence (whole entry): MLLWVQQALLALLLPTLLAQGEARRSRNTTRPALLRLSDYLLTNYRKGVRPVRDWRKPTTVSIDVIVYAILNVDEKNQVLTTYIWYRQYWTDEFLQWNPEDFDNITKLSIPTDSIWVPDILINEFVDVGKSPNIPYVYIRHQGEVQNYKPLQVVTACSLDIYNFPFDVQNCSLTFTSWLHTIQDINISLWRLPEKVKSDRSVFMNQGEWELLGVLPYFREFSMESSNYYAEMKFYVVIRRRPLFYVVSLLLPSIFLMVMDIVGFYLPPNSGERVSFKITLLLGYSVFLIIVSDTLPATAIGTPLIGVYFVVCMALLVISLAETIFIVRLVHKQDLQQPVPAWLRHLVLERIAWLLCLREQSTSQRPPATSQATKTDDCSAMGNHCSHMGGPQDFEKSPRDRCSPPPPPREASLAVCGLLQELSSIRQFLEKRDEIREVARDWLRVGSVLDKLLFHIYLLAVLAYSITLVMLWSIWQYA

[8] = Basicity constant, pKa of the compound; format: physicochemical
[9] = Lipophilicity, logD of the compound at pH 7.4; format: physicochemical; conditions: buffer
[10] = Cmax in ICR mouse at 50 mg/kg, po measured upto 24 hrs by LC-MS/MS analysis; format: ADME, organism-based; design: route oral, dose 50 mg/kg, time <=24; conditions: in vivo
Method in brief: (§2)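 Female ICR mice, n=3 per group, given test compound orally. Blood sampled at 0.5, 1, 2, 4, 7 and 24 h post dose; plasma levels quantified by LC-MS/MS. Parameters from non-compartmental analysis.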

[11] = Tmax in ICR mouse at 50 mg/kg, po measured upto 24 hrs by LC-MS/MS analysis; format: ADME, organism-based; conditions: in vivo; method in brief: as §2
[12] = AUC (all) in ICR mouse at 50 mg/kg, po measured upto 24 hrs by LC-MS/MS analysis; format: ADME, organism-based; design: route oral, dose 50 mg/kg, time <=24; conditions: in vivo; method in brief: as §2
[13] = biological target: T2, 5-hydroxytryptamine receptor 3A (Homo sapiens, UniProt P46098); experiment: Displacement of [3H]BRL 43694 from human recombinant 5-HT3 receptor after 120 mins by scintillation counting analysis
T2 sequence (P46098 whole entry): T1 sequence (whole entry)

| Structure (SMILES) | IC50 [1] [µM] | IC50 [2] [µM] | microsomal CLint at 5 µM [3] [µL/min/mg] | microsomal CLint at 5 µM [4] [µL/min/mg] | solubility at 2 h [5] [mg/mL] | solubility at 0.5 h [6] [mg/mL] | also measured |
| --- | --- | --- | --- | --- | --- | --- | --- |
| N[C@@H]1CCN(c2nc3ncc(Cl)cc3n3cnnc23)C1 | 6.3 |  |  |  |  |  |  |
| CN1CCCN(c2nc3ncc(Cl)cc3n3cnnc23)CC1 | 2.9 | 11 |  |  |  |  |  |
| CN(C)C1CN(c2nc3ncc(Cl)cc3n3cnnc23)C1 | 1.2 |  |  |  |  |  | inhibition ([7]; filed as antagonist): 77.5% |
| Clc1cnc2nc(N3CCN4CCCC4C3)c3nncn3c2c1 (configuration not stated) | 0.052 | 24 |  |  |  |  |  |
| CN1CCN(c2nc3ncc(Br)cc3n3cnnc23)CC1 |  | 71 | 3.13 | 1.64 | 1.93 (≈ 5.54 mM) | 0.679 (≈ 1.95 mM) |  |
| CN1CCN(c2nc3ncc(Br)cc3n3nnnc23)CC1 |  | 49 |  |  |  |  | inhibition ([7]; filed as antagonist): 89% |
| Cc1ccc2nc(N3CCN(C)CC3)c3nncn3c2c1 | 0.57 | 15 | 23.3 | 7.51 | > 2 | 1.94 (≈ 6.88 mM) |  |
| Clc1cnc2nc(N3CCNCC3)c3nncn3c2c1 |  |  |  |  |  |  | pKa [8]: 8.9 |
| CN1CCN(c2nc3ccc(Cl)cc3n3cnnc23)CC1 |  | 4.4 | 29.1 | 5.83 | > 2 | 0.227 (≈ 0.75 mM) | IC50 ([1]; cho-k1): 0.022 µM; logD [9]: 2.12; Cmax [10]: 0.676 µg/mL; Tmax [11]: 40.2 min; AUC at 24 h [12]: 1.68 µg·h/mL |
| CN1CCN(c2nc3cccnc3n3cnnc23)CC1 | 3 |  | 50.2 | 8.21 | 1.92 (≈ 7.14 mM) | > 2 |  |
| CN1CCN(c2nc3nc(OCC(F)(F)F)c(Cl)cc3n3cnnc23)CC1 |  |  | 4.94 | 5.72 |  |  |  |
| CN1CCN(c2nc3ncc(I)cc3n3cnnc23)CC1 |  |  | 3.74 | 2.81 | 1.25 (≈ 3.16 mM) | 0.126 (≈ 0.319 mM) |  |
| NC1CN(c2nc3ncc(Cl)cc3n3cnnc23)C1 | 5.2 |  |  |  |  |  | inhibition [7]: 24.5% |
| CNC1CN(c2nc3ncc(Cl)cc3n3cnnc23)C1 | 0.065 |  |  |  |  |  | inhibition ([7]; filed as antagonist): 50% |
| CN1CCN(c2nc3ncc(Cl)cc3n3nnnc23)CC1 |  | 73 |  |  |  |  | inhibition ([7]; filed as antagonist): 85% |
| CN1CCN(c2nc3ncc(Cl)cc3n3cnnc23)CC1 | 0.077 |  | 1.98 | 0.6 | > 2 | 1.24 (≈ 4.1 mM) | logD [9]: 0.95; inhibition ([7]; filed as antagonist): 100%; pKa [8]: 9.9; IC50 [13]: 0.057 µM; Cmax [10]: 4.63 µg/mL; Tmax [11]: 30 min; AUC at 24 h [12]: 23.6 µg·h/mL |
| CNC1CN(c2nc3ncc(Cl)cc3c3ncnn23)C1 | 1.1 |  |  |  |  |  | inhibition [7]: 32% |
| CN[C@@H]1CCN(c2nc3ncc(Cl)cc3n3cnnc23)C1 | 4.1 |  |  |  |  |  |  |
| Clc1cnc2nc(N3CCCNCC3)c3nncn3c2c1 | > 10 |  |  |  |  |  |  |
| Clc1cnc2nc(N3CC4CCCNC4C3)c3nncn3c2c1 (configuration not stated) | > 10 |  |  |  |  |  |  |
| Cc1cnc2nc(N3CCN(C)CC3)c3nncn3c2c1 |  |  | 2.91 | 5.17 | 2 (≈ 7.05 mM) | 1.91 (≈ 6.72 mM) |  |
| CN1CCN(c2nc3nc(Cl)c(Cl)cc3n3cnnc23)CC1 |  |  | 5.28 | 2.55 | 1.95 (≈ 5.76 mM) | 0.163 (≈ 0.482 mM) |  |
| CCOc1nc2nc(N3CCN(C)CC3)c3nncn3c2cc1Cl | 0.52 |  | 3.56 | 3.28 |  |  |  |
| CN1CCN(c2cc3ccc(Cl)cc3n3cnnc23)CC1 | 6.2 | > 100 | 8.43 | 0.86 | > 2 | > 2 |  |
| CN1CCN(c2nc3ncc(C#N)cc3n3cnnc23)CC1 |  |  | 2.8 | 3.49 | 1.74 (≈ 5.92 mM) | 0.417 (≈ 1.42 mM) |  |

Now from value to compound, other results behind:

| IC50 [1] [µM] | IC50 [2] [µM] | microsomal CLint at 5 µM [3] [µL/min/mg] | microsomal CLint at 5 µM [4] [µL/min/mg] | solubility at 2 h [5] [mg/mL] | solubility at 0.5 h [6] [mg/mL] | Structure (SMILES) | also measured |
| --- | --- | --- | --- | --- | --- | --- | --- |
| 0.17 | 41 | 10.4 | 2.63 | 1.9 (≈ 6.06 mM) | 0.0802 (≈ 0.256 mM) | CN1CCN(c2nc3ccc([N+](=O)[O-])cc3n3cnnc23)CC1 |  |
| 0.053 |  |  |  |  |  | CNC1CN(c2nc3ncc(Cl)cc3n3nnnc23)C1 | inhibition [7]: 18% |
| 4.8 |  |  |  |  |  | CN(C)[C@@H]1CCN(c2nc3ncc(Cl)cc3n3cnnc23)C1 |  |
|  | 36 | 0.69 | 1.63 |  |  | CN1CCN(c2nc3nc(C#N)c(Cl)cc3n3cnnc23)CC1 |  |
| 3 |  | 5.36 | 0.61 | > 2 | > 2 | CN1CCN(c2nc3ncccc3n3cnnc23)CC1 |  |
|  | 75 |  |  |  |  | CN1CCN(c2nc3ncc(Cl)cc3c3ncnn23)CC1 | inhibition ([7]; filed as antagonist): 96% |
|  | > 100 | 128 | 6.5 | 1.41 (≈ 5.09 mM) | 0.378 (≈ 1.36 mM) | CN1CCN(C(=O)c2cc3cc(Cl)ccc3[nH]2)CC1 [JNJ-7777120] |  |
|  | 43 | 2.05 | 1.31 | > 2 | 1.23 (≈ 3.65 mM) | CN1CCN(c2nc3ncc(C(F)(F)F)cc3n3cnnc23)CC1 |  |
|  | 24 | 7.62 | 3.84 | 1.8 (≈ 4.97 mM) | 0.583 (≈ 1.61 mM) | Cc1c(Br)cnc2nc(N3CCN(C)CC3)c3nncn3c12 |  |
| > 10 |  |  |  |  |  | Clc1cnc2nc(N3CCN(C4CC4)CC3)c3nncn3c2c1 |  |
| 2.3 | > 100 | 73.1 | 11.5 | > 2 | 1.19 (≈ 4.42 mM) | CN1CCN(c2nc3ccccc3n3cnnc23)CC1 |  |
